High-throughput results from PubChem BioAssay.
KCNQ1 pot – potentiators or activators of KCNQ1 channel, primary screen, cell-based, thallium flux, high-throughput; CHO-K1 KCNQ1, thallium flux FluxOR fluorescence; active compounds read high; Potassium voltage-gated channel subfamily KQT member 1 (Homo sapiens), P51787; 310,000 tested, 0.35% active; B-score at 10 µM;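 active = fluorescence ratio B-score, a plate-corrected score, at least three library SD, with initial intensity B-score within 5 SD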
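Assay system: CHO-K1 cells stably expressing KCNQ1; Medium: assay buffer with matched DMSO; Also added: K+/Tl+ depolarizing stimulus; Dosing: single dose; Timing: dye 90 min, compound 20 min, room temperature; Measured by: kinetic FluxOR thallium fluorescence, 10-s 1-Hz baseline, 110-s post-stimulus read; Read-out: peak-minus-minimum fluorescence over initial fluorescence, negative-control normalized, B-scored.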
KCNQ1 inh – inhibitors of human KCNQ1 channel, primary screen, cell-based, thallium flux, high-throughput; B-score at 10 µM; Potassium voltage-gated channel subfamily KQT member 1 (Homo sapiens), P51787; CHO-K1 KCNQ1, FluxOR thallium flux fluorescence; active compounds read high; 310,000 tested, 1.3% active;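 active = compounds whose thallium flux B-score, printed positive for inhibition, exceeds three library SD while starting fluorescence stays within three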;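 also: channel opened by potassium depolarization with thallium stimulus after 20 min compound exposure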
KCNK3 block – human KCNK3 channel inhibitors, primary screen, CHO cells, FluxOR thallium flux, B-score; FluxOR fluorescence; active compounds read low; B-score at 10 µM; 340,000 tested, 0.84% active;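 active = B-score under library mean minus 4 SD, starting fluorescence ratio at most library mean plus 5 SD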;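 also: more negative B-score means stronger inhibition of thallium flux through KCNK3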
Target sequence (O14649 whole entry, looked up): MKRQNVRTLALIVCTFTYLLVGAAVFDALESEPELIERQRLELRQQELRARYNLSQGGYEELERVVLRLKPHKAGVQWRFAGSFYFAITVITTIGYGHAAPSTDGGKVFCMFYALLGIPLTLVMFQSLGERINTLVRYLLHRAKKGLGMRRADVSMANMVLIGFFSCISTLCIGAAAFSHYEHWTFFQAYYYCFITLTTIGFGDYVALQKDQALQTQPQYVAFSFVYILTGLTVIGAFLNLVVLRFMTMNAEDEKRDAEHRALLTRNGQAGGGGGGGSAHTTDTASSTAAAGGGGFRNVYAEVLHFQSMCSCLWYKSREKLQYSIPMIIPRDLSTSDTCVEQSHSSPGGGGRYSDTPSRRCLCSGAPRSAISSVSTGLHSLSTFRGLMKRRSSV
hERG protect – hERG rescue from dofetilide block, primary screen, cell-based, CHO-hERG, FluxOR thallium flux, dofetilide IC70; Voltage-gated inwardly rectifying potassium channel KCNH2 (Homo sapiens), Q12809; dofetilide IC70 present; activation (rescue from dofetilide block), less the hit threshold, % at 10 µM; 310,000 tested, 0.51% active;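 active = activation above the mean of controls blocked by dofetilide plus 5 SD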;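 also: thallium influx through hERG after potassium depolarization seen as dye fluorescence rise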
Kir21 block – inhibitors of mouse Kir2.1 inward-rectifier potassium channel. AID 1672, 2009. HEK293-Kir2.1, FluxOR thallium flux fluorescence; active compounds read low. 310,000 tested, 0.85% active. Inward rectifier potassium channel 2 (Mus musculus), P35561. B-score at 10 µM;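 active = fluorescence ratio B-score at or below minus 3 SD of library scores, with starting-brightness B-score within 2 SD, cut at about -4.2 in these data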;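 also: channel flux triggered by added potassium and thallium sulfate stimulus; B-score of peak minus minimum fluorescence over baseline after thallium stimulus; more negative B-score means stronger Kir2.1 block with less thallium influx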
KCNK9 inh – KCNK9 potassium channel inhibitors, primary screen, HEK293 cells, thallium flux; Potassium channel subfamily K member 9 (Homo sapiens), Q9NPC2; FluxOR thallium flux fluorescence; active compounds read low; B-score at 10 µM; 310,000 tested, 1.2% active; AID 488922, 2010;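 active = ratio B-score over 3 SD below the library mean, with starting fluorescence within 5 SD of its mean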;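 also: negative B-score means less thallium flux so channel inhibition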
An asterisk follows results filed as active. A selection: hits, their analogues and other compounds. The true share with any hit is near 3.7%.

`COc1ccc(C(=O)C2CCCN(Cc3cccn3-c3nccs3)C2)cc1OC` (configuration not stated) gave KCNQ1 pot inactive, KCNQ1 inh inactive, KCNK3 block inactive, hERG protect -15.0, Kir21 block -1.61 and KCNK9 inh inactive.
Screening CCCCCn1c(=O)[nH]c2cc(C(=O)NCCc3ccc(OC)c(OC)c3)ccc2c1=O returned KCNQ1 pot inactive, KCNQ1 inh inactive, KCNK3 block inactive, hERG protect -14.2, Kir21 block -1.21 and KCNK9 inh inactive.
Cc1ccc(S(=O)(=O)N(C)C)cc1NC(=S)Nc1cccc2ccccc12 was read as KCNQ1 pot inactive, KCNQ1 inh inactive, KCNK3 block inactive, hERG protect -5.1, Kir21 block -1.9 and KCNK9 inh -7.13*.
`Cc1ccc(OCc2cc(C(=O)NC3CCOC3)no2)cc1C` (configuration not stated) gave KCNQ1 pot inactive, KCNQ1 inh inactive, KCNK3 block inactive, hERG protect -3.9, Kir21 block 1.36 and KCNK9 inh inactive.
COc1ccc(NC(=S)NCCSc2ccc(Cl)cc2)c(OC)c1 was read as KCNQ1 pot inactive, KCNQ1 inh inactive, KCNK3 block inactive, hERG protect -7.0, Kir21 block -0.93 and KCNK9 inh inactive.
For Cc1cccc2sc(NC(=O)c3ccc(OCC4CCCO4)cc3)nc12 (configuration not stated) the results were KCNQ1 pot inactive, KCNQ1 inh inactive, KCNK3 block inactive, hERG protect 6.5*, Kir21 block 0.25 and KCNK9 inh inactive.
For CCOc1ncccc1C(=O)NNC(=O)c1ccc(NS(=O)(=O)c2cccs2)cc1 the results were KCNQ1 pot inactive, KCNQ1 inh inactive, KCNK3 block inactive, hERG protect -13.3, Kir21 block 1.66 and KCNK9 inh inactive.
For CCCC[C@@H]1C[C@H]1[C@@H](NC(=O)c1cccs1)c1ccc(C(F)(F)F)cc1 the results were KCNQ1 pot inactive, KCNQ1 inh inactive, hERG protect -14.8, Kir21 block 0.58 and KCNK9 inh -7.32*.
Screening COCCNC(=O)C(c1ccncc1)N(C(=O)Cn1nnc2ccccc21)c1ccc(OC)cc1 (configuration not stated) returned KCNQ1 pot inactive, KCNQ1 inh inactive, KCNK3 block inactive, hERG protect 5.0*, Kir21 block -0.88 and KCNK9 inh inactive.
For Cc1ccc(NC(=O)CN2C(=O)S/C(=C\c3cccn3-c3cccc(C(=O)O)c3)C2=O)c(C)c1 the results were KCNQ1 pot inactive, KCNQ1 inh inactive, KCNK3 block inactive, hERG protect 5.4*, Kir21 block 1.36 and KCNK9 inh inactive.
COc1cc(C(=O)NCC(c2ccc(F)cc2)N2CCOCC2)ccc1OCc1ccccc1Cl (configuration not stated) was read as KCNQ1 pot inactive, KCNQ1 inh 10*, KCNK3 block inactive, hERG protect -14.4, Kir21 block -1.43 and KCNK9 inh inactive.
`CCOC(=O)CS(=O)(=O)c1nc(-c2ccc(F)cc2)cc(C(F)(F)F)n1` gave KCNQ1 pot 9*, KCNQ1 inh inactive, KCNK3 block inactive, hERG protect -26.0, Kir21 block -4.48* and KCNK9 inh inactive.
Screening O=C(COC(=O)COc1ccccc1[N+](=O)[O-])NC1CCCCC1 returned KCNK3 block inactive.
`O=C(Nc1ccccc1Cl)c1cccc(NC(=O)C2CCCC2)c1` gave KCNQ1 pot inactive, KCNQ1 inh inactive, KCNK3 block inactive, hERG protect -11.7, Kir21 block -0.08 and KCNK9 inh -6.92*.
N#C/C(=C\c1cccs1)C(=O)c1ccccc1Cl was read as KCNQ1 pot inactive, KCNQ1 inh inactive, KCNK3 block inactive, hERG protect -3.9, Kir21 block -6.99* and KCNK9 inh inactive.
